Test results as given in ChEMBL document CHEMBL1147105, “In vitro and in vivo activities of PD 0305970 and PD 0326448, new bacterial gyrase/topoisomerase inhibitors with potent antibacterial activities versus multidrug-resistant gram-positive and fastidious organism groups” (2007).
Values after ≈ are worked out from the molar mass of the structure shown.

Key:
Streptococcus equinus = test: Antibacterial activity against Streptococcus bovis; type: functional
In short: (§1)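 Broth microdilution MIC following CLSI guidelines, in cation-adjusted Mueller-Hinton broth with 3% lysed horse blood. Plates incubated at 35°C. Clinical isolates and reference strains, with identity confirmed by standard microbiological methods.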

Bacteroides ovatus = test: Antibacterial activity against Bacteroides ovatus; type: functional
In short: (§2)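 Anaerobic broth microdilution MIC following CLSI guidelines, in supplemented Brucella broth. Run in an anaerobe chamber under 5% CO2, 5% H2 and 90% N2 at 35°C, and read after 48 h. Reported as MIC range, MIC50 and MIC90.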

[1] = test system: Peptostreptococcus anaerobius; test: Antibacterial activity against Peptostreptococcus anaerobius; type: functional; in short: as §2
Neisseria gonorrhoeae = test: Antibacterial activity against Neisseria gonorrhoeae; type: functional
In short: (§3)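 MIC by broth microdilution in gonococcal broth, incubated at 35°C in 5% CO2. Reported as MIC range, MIC50 and MIC90.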

Pseudomonas aeruginosa = test: Antibacterial activity against Pseudomonas aeruginosa; type: functional
In short: (§4)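 Broth microdilution MIC following CLSI guidelines, in cation-adjusted Mueller-Hinton broth, incubated at 35°C. Recent clinical isolates and reference strains, with identity confirmed by automated and standard microbiological methods. Results reported as MIC range, MIC50 and MIC90.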

Streptococcus mitis = test: Antibacterial activity against Streptococcus mitis; type: functional; in short: as §1
Proteus mirabilis = test: Antibacterial activity against Proteus mirabilis; type: functional; in short: as §4
[2] = test system: Bacteroides thetaiotaomicron; test: Antibacterial activity against Bacteroides thetaiotaomicron; type: functional; in short: as §2
[3] = test system: Parabacteroides distasonis; test: Antimicrobial activity against Bacteroides distasonis; type: functional
In short: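 Anaerobic broth microdilution MIC following CLSI guidelines, in supplemented Brucella broth. Incubated at 35°C in a chamber under 5% CO2, 5% H2 and 90% N2. Read after 48 h.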

Prevotella buccae = test: Antibacterial activity against Prevotella buccae; type: functional; conditions: Segatella buccae; in short: as §2
Neisseria meningitidis = test: Antibacterial activity against Neisseria meningitidis; type: functional; in short: as §3
Enterococcus faecium = test: Antibacterial activity against Enterococcus faecium; type: functional
In short: (§5)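 Broth microdilution MIC per CLSI guidelines, incubated at 35°C. Cation-adjusted Mueller-Hinton broth for nonfastidious organisms and staphylococci. Streptococci tested in the same broth with 3% lysed horse blood. Anaerobes tested in supplemented Brucella broth inside an anaerobe chamber (5% CO2, 5% H2, 90% N2), read after 48 h. Strains were mainly recent clinical isolates with confirmed identity.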

Corynebacterium sp. = test: Antibacterial activity against Corynebacterium sp.; type: functional
In short: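 Broth microdilution MIC following CLSI guidelines, in cation-adjusted Mueller-Hinton broth containing 3% lysed horse blood, incubated at 35°C. Clinical isolates with identity confirmed. Reported as MIC range, MIC50 and MIC90.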

Enterococcus faecalis [4] = test: Antibacterial activity against beta-lactamase positive Enterococcus faecalis; type: functional
In short: (§6)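 MIC by CLSI broth microdilution for nonfastidious organisms, in cation-adjusted Mueller-Hinton broth incubated at 35°C.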

Serratia marcescens = test: Antibacterial activity against Serratia marcescens; type: functional; in short: as §4
Enterobacter cloacae = test: Antibacterial activity against Enterobacter cloacae; type: functional; in short: as §4
Streptococcus salivarius = test: Antibacterial activity against Streptococcus salivarius; type: functional; in short: as §1
Morganella morganii = test: Antibacterial activity against Morganella morganii; type: functional; in short: as §4
Prevotella bivia = test: Antibacterial activity against Prevotella bivia; type: functional; in short: as §2
Enterococcus faecalis [5] = test: Antibacterial activity against VanB-resistant Enterococcus faecalis; type: functional; in short: as §5
Salmonella typhimurium = test: Antibacterial activity against Salmonella enterica serovar Typhimurium; type: functional, Salmonella enterica subsp. enterica serovar Typhimurium; in short: as §4
Prevotella corporis = test: Antibacterial activity against Prevotella corporis; type: functional; in short: as §2
Finegoldia magna = test: Antibacterial activity against Peptostreptococcus magnus; type: functional; in short: as §2
Cutibacterium acnes = test: Antibacterial activity against Propionibacterium acnes; type: functional
Legionella pneumophila = test: Antibacterial activity against Legionella pneumophila; type: functional
In short: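 Broth microdilution MIC per CLSI guidelines, run in buffered yeast extract α-ketoglutarate broth at 35°C and read after 48 h.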

Moraxella catarrhalis = test: Antibacterial activity against beta-lactamase negative Moraxella catarrhalis; type: functional
[6] = test system: Fusobacterium necrophorum; test: Antibacterial activity against Fusobacterium necrophorum; type: functional; in short: as §2
Klebsiella pneumoniae = test: Antibacterial activity against beta-lactamase positive Klebsiella pneumoniae; type: functional; in short: as §6
Haemophilus influenzae = test: Antibacterial activity against beta-lactamase positive Haemophilus influenzae; type: functional
In short: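 Broth microdilution MIC following CLSI guidelines, in Haemophilus test medium at 35°C.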

Staphylococcus aureus = test: Antibacterial activity against oxacillin-susceptible Staphylococcus aureus; type: functional; in short: as §6
Hoylesella oralis = test: Antibacterial activity against Prevotella oralis; type: functional; in short: as §2
Shigella sonnei = test: Antibacterial activity against Shigella sonnei; type: functional; in short: as §4
[7] = test system: Staphylococcus epidermidis; test: Antibacterial activity against oxacillin-resistant Staphylococcus epidermidis; type: functional; in short: as §5

For `COc1c(N2CCNC(C)C2)c(F)cc2c(=O)c(C(=O)O)cn(C3CC3)c12` (configuration not stated) [GATIFLOXACIN], the MIC50 (Streptococcus equinus) was 1 µg/mL (≈ 2.66 µM), the MIC90 (Streptococcus equinus) was 1 µg/mL (≈ 2.66 µM) and the MIC50 (Bacteroides ovatus) was 4 µg/mL (≈ 10.7 µM). It also gave an MIC90 (Bacteroides ovatus) of 16 µg/mL (≈ 42.6 µM), an MIC [1] of 0.06 µg/mL (≈ 0.16 µM) and an MIC50 (Neisseria gonorrhoeae) of 0.004 µg/mL (≈ 0.0107 µM). The MIC90 (Neisseria gonorrhoeae) was 0.008 µg/mL (≈ 0.0213 µM), the MIC50 (Pseudomonas aeruginosa) was 1 µg/mL (≈ 2.66 µM) and the MIC90 (Pseudomonas aeruginosa) was 64 µg/mL (≈ 170 µM). The MIC50 (Streptococcus mitis) was 0.5 µg/mL (≈ 1.33 µM), the MIC90 (Streptococcus mitis) was 0.5 µg/mL (≈ 1.33 µM) and the MIC50 (Proteus mirabilis) was 0.25 µg/mL (≈ 0.666 µM). The MIC90 (Proteus mirabilis) was 4 µg/mL (≈ 10.7 µM), the MIC50 [2] was 4 µg/mL (≈ 10.7 µM) and the MIC90 [2] was 16 µg/mL (≈ 42.6 µM). For the same compound, the MIC50 [3] was 4 µg/mL (≈ 10.7 µM), the MIC90 [3] was 16 µg/mL (≈ 42.6 µM) and the MIC50 (Prevotella buccae) was 0.25 µg/mL (≈ 0.666 µM). For the same compound, the MIC90 (Prevotella buccae) was 0.5 µg/mL (≈ 1.33 µM), the MIC50 (Neisseria meningitidis) was 0.004 µg/mL (≈ 0.0107 µM) and the MIC90 (Neisseria meningitidis) was 0.008 µg/mL (≈ 0.0213 µM). The MIC50 (Enterococcus faecium) was 8 µg/mL (≈ 21.3 µM), the MIC90 (Enterococcus faecium) was 64 µg/mL (≈ 170 µM) and the MIC50 (Corynebacterium sp.) was 0.25 µg/mL (≈ 0.666 µM). For the same compound, the MIC90 (Corynebacterium sp.) was 32 µg/mL (≈ 85.2 µM), the MIC (Enterococcus faecalis [4]) was 0.25 µg/mL (≈ 0.666 µM) and the MIC50 (Serratia marcescens) was 0.25 µg/mL (≈ 0.666 µM). The MIC90 (Serratia marcescens) was 4 µg/mL (≈ 10.7 µM), the MIC50 (Enterobacter cloacae) was 0.06 µg/mL (≈ 0.16 µM) and the MIC90 (Enterobacter cloacae) was 1 µg/mL (≈ 2.66 µM). It also gave an MIC50 (Streptococcus salivarius) of 0.5 µg/mL (≈ 1.33 µM), an MIC90 (Streptococcus salivarius) of 0.5 µg/mL (≈ 1.33 µM) and an MIC50 (Morganella morganii) of 0.25 µg/mL (≈ 0.666 µM). For the same compound, the MIC90 (Morganella morganii) was 32 µg/mL (≈ 85.2 µM), the MIC50 (Prevotella bivia) was 0.25 µg/mL (≈ 0.666 µM) and the MIC90 (Prevotella bivia) was 0.5 µg/mL (≈ 1.33 µM). It also gave an MIC50 (Enterococcus faecalis [5]) of 8 µg/mL (≈ 21.3 µM), an MIC90 (Enterococcus faecalis [5]) of 16 µg/mL (≈ 42.6 µM) and an MIC50 (Salmonella typhimurium) of 0.03 µg/mL (≈ 0.0799 µM). The MIC90 (Salmonella typhimurium) was 0.06 µg/mL (≈ 0.16 µM), the MIC50 (Prevotella corporis) was 0.25 µg/mL (≈ 0.666 µM) and the MIC90 (Prevotella corporis) was 0.5 µg/mL (≈ 1.33 µM). The MIC (Finegoldia magna) was 0.06 µg/mL (≈ 0.16 µM), the MIC50 (Cutibacterium acnes) was 1 µg/mL (≈ 2.66 µM) and the MIC90 (Cutibacterium acnes) was 8 µg/mL (≈ 21.3 µM). It also gave an MIC50 (Legionella pneumophila) of 0.008 µg/mL (≈ 0.0213 µM), an MIC90 (Legionella pneumophila) of 0.008 µg/mL (≈ 0.0213 µM) and an MIC50 (Moraxella catarrhalis) of 0.06 µg/mL (≈ 0.16 µM). The MIC90 (Moraxella catarrhalis) was 0.06 µg/mL (≈ 0.16 µM), the MIC [6] was 0.015 µg/mL (≈ 0.04 µM) and the MIC50 (Klebsiella pneumoniae) was 1 µg/mL (≈ 2.66 µM). The MIC90 (Klebsiella pneumoniae) was 16 µg/mL (≈ 42.6 µM), the MIC50 (Haemophilus influenzae) was 0.015 µg/mL (≈ 0.04 µM) and the MIC90 (Haemophilus influenzae) was 0.015 µg/mL (≈ 0.04 µM). For the same compound, the MIC50 (Staphylococcus aureus) was 0.125 µg/mL (≈ 0.333 µM), the MIC90 (Staphylococcus aureus) was 0.125 µg/mL (≈ 0.333 µM) and the MIC50 (Hoylesella oralis) was 0.25 µg/mL (≈ 0.666 µM). It also gave an MIC90 (Hoylesella oralis) of 0.5 µg/mL (≈ 1.33 µM), an MIC50 (Shigella sonnei) of 0.03 µg/mL (≈ 0.0799 µM) and an MIC90 (Shigella sonnei) of 0.06 µg/mL (≈ 0.16 µM). For the same compound, the MIC50 [7] was 2 µg/mL (≈ 5.33 µM) and the MIC90 [7] was 32 µg/mL (≈ 85.2 µM).
